pIC50, pKi: −log10 of the molar value. Activity calls are given as the source filed them. The calls are words filed in the database; no cut-off is given here.
How the values were obtained:
Liver carboxylesterase [1] = biological target: T1, Liver carboxylesterase (Sus scrofa, UniProt Q29550); assay: Inhibition of porcine liver carboxylesterase using 4-NPA as substrate preincubated for 10 mins followed by substrate addition by spectrophotometric analysis; type: tissue-based
T1 sequence (Q29550 whole entry): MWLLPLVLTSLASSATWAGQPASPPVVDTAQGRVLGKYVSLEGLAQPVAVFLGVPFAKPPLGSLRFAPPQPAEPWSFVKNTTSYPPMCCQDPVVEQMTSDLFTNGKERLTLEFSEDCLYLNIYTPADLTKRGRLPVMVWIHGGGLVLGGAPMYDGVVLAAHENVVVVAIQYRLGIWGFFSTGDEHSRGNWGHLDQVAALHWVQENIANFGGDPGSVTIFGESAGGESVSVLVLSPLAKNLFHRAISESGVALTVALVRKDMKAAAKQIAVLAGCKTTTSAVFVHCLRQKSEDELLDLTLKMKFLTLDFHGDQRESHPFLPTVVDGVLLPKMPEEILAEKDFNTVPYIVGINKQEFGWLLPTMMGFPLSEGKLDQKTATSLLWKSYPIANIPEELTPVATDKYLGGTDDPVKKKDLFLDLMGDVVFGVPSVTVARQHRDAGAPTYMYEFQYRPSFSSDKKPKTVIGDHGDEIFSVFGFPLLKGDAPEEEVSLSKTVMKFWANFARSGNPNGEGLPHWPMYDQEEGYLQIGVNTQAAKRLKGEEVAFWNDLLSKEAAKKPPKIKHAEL
In short: (§1)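 Porcine liver CES, 0.02 unit/mL, in 0.1 M K/Na phosphate pH 8.0, 25 °C; compound in DMSO (2% v/v final) preincubated 10 min, then 1 mM 4-nitrophenyl acetate; 4-nitrophenol read at 405 nm, enzyme-free blanks. Screening at 20 μM in three separate experiments; IC50 from eight concentrations between 10^-12 and 10^-4 M, residual activity relative to inhibitor-free control.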

Acetylcholinesterase [2] = biological target: T2, Acetylcholinesterase (Homo sapiens, UniProt P22303); assay: Inhibition of human erythrocyte AChE using acetylthiocholine iodide as substrate preincubated for 10 mins followed by substrate addition by Ellman's method
Cholinesterase [3] = biological target: T3, Cholinesterase (Equus caballus, UniProt P81908); assay: Inhibition of equine serum BuChE using […] as substrate preincubated for 10 mins followed by substrate addition by Ellman's method
[4] = Antioxidant activity assessed as trolox equivalent of ABTS radical cation scavenging activity incubated for 24 hrs by UV-Vis spectrophotometric analysis; type: functional
[5] = Antioxidant activity assessed as decrease in ABTS radical cation scavenging activity incubated for 24 hrs by UV-Vis spectrophotometric analysis; type: functional
Liver carboxylesterase [6] = biological target: T1, Liver carboxylesterase; assay: Competitive inhibition of porcine liver carboxylesterase by double reciprocal Lineweaver-Burk plot analysis; type: tissue-based
In short: (§2)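 Porcine liver CES residual activity measured with 3 increasing inhibitor concentrations and 5–6 decreasing 4-nitrophenyl acetate concentrations after 10 min preincubation at 25 °C; parallel inhibitor-free controls. Initial velocities plotted as Lineweaver–Burk double-reciprocal plots to derive mechanism and steady-state inhibition constants; each experiment in triplicate.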

Liver carboxylesterase [7] = biological target: T1, Liver carboxylesterase; assay: Non-competitive inhibition of porcine liver carboxylesterase by double reciprocal Lineweaver-Burk plot analysis; type: tissue-based; settings: pig; in short: as §2
Acetylcholinesterase [8] = biological target: T2, Acetylcholinesterase; assay: Competitive inhibition of human erythrocyte AChE by double reciprocal Lineweaver-Burk plot analysis
In short: (§3)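 Residual activity measured with 3 increasing inhibitor concentrations and 5–6 decreasing substrate concentrations (ATCh for AChE, BTCh for BChE), DTNB read-out, 0.1 M K/Na phosphate pH 7.5, 25 °C; 10 min enzyme–inhibitor preincubation before substrate; no-inhibitor parallel control; triplicate; mechanism from Lineweaver-Burk plots.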

Acetylcholinesterase [9] = biological target: T2, Acetylcholinesterase; assay: Non-competitive inhibition of human erythrocyte AChE by double reciprocal Lineweaver-Burk plot analysis; in short: as §3
Cholinesterase [10] = biological target: T3, Cholinesterase; assay: Competitive inhibition of equine serum BuChE by double reciprocal Lineweaver-Burk plot analysis; in short: as §3
[11] = biological target: Cholinesterase (Equus caballus) (UniProt P81908); assay: Non-competitive inhibition of equine serum BuChE by double reciprocal Lineweaver-Burk plot analysis; in short: as §3
Liver carboxylesterase 1 = biological target: T4, Liver carboxylesterase 1 (Homo sapiens, UniProt P23141); assay: Inhibition of human recombinant CES1 expressed in baculovirus infected BTI insect cells using 4-NPA as substrate by spectrophotometric analysis
T4 sequence (P23141 whole entry): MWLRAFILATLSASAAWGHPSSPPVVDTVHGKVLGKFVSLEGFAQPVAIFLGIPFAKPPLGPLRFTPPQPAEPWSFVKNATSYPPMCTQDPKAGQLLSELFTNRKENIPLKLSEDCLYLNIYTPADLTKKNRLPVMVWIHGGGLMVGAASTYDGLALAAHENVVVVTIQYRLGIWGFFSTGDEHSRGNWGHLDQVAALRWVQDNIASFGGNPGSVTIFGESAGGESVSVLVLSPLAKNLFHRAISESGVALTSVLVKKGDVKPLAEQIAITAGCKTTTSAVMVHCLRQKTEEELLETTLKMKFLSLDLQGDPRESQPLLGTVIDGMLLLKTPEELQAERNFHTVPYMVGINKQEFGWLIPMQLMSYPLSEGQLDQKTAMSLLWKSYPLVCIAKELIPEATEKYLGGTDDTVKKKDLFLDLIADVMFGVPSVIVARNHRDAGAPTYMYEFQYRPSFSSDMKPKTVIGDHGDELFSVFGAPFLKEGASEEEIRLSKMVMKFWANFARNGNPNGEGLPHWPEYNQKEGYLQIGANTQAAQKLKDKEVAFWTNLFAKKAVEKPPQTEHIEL
In short: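 Recombinant hCES1 (baculovirus/BTI insect cells), 0.02 unit/mL, in 0.1 M K/Na phosphate pH 7.4, 25 °C; compound (DMSO, 2% v/v final) preincubated 10 min, then 1 mM 4-nitrophenyl acetate added; 4-nitrophenol release read at 405 nm against enzyme-free blank. IC50 from eight concentrations (10^-12–10^-4 M) relative to inhibitor-free control.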

[12] = Cytotoxicity against human FetMSC cells assessed as reduction in cell viability after 72 hrs by MTT assay; type: cell-based
In short: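 Human fetal MSC (bone-marrow fibroblast-like, nonimmortalized; ≤10–15 passages) grown in F12/DMEM with 10% FBS, 3 mM L-glutamine, penicillin/streptomycin. Seeded at 6×10^3 cells/well; after 24 h, medium replaced with compound at 100, 250, 500 μM for 72 h; controls 0.1% DMSO. MTT 0.5 mg/ml for 4 h, formazan dissolved in DMSO, read at 570 nm; control = 100%.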

[13] = Acute toxicity in ip dosed CD-1 mouse observed for 14 days; type: organism-based; settings: in vivo, time 14 day
In short: (§4)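 CD-1 mice given compound intraperitoneally in 2% (w/v) starch mucilage, three animals per dose group; lethality observed over 14 days; procedure based on OECD recommendations.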

Liver carboxylesterase [14] = biological target: T1, Liver carboxylesterase; assay: Inhibition of porcine liver carboxylesterase at 20 uM using 4-NPA as substrate preincubated for 10 mins followed by substrate addition by spectrophotometric analysis relative to control; type: tissue-based; settings: pig, probe 4-NPA; in short: as §1
Acetylcholinesterase [15] = biological target: T2, Acetylcholinesterase; assay: Inhibition of human erythrocyte AChE at 20 uM using acetylthiocholine iodide as substrate preincubated for 10 mins followed by substrate addition by Ellman's method relative to control
In short: (§5)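 Single-point screen at 20 μM in 0.1 M K/Na phosphate pH 7.5, 25 °C; 0.02 unit/mL enzyme, 1 mM ATCh (AChE) or BTCh (BChE), 0.33 mM DTNB; 2% DMSO final; 10 min preincubation then substrate; activity relative to inhibitor-free control; three separate experiments.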

[16] = biological target: Cholinesterase (Equus caballus) (UniProt P81908); assay: Inhibition of equine serum BuChE at 20 uM using […] as substrate preincubated for 10 mins followed by substrate addition by Ellman's method relative to control; in short: as §5
[17] = Acute toxicity in CD-1 mouse assessed as effect on mouse death at 600 mg/kg, ip measured after 14 days; type: organism-based; settings: in vivo, 336 h, time 14 day; in short: as §4
[18] = Acute toxicity in CD-1 mouse assessed as effect on mouse death at 900 mg/kg, ip measured after 14 days; type: organism-based; settings: in vivo, 336 h, time 14 day; in short: as §4

T2 sequence (P22303 whole entry): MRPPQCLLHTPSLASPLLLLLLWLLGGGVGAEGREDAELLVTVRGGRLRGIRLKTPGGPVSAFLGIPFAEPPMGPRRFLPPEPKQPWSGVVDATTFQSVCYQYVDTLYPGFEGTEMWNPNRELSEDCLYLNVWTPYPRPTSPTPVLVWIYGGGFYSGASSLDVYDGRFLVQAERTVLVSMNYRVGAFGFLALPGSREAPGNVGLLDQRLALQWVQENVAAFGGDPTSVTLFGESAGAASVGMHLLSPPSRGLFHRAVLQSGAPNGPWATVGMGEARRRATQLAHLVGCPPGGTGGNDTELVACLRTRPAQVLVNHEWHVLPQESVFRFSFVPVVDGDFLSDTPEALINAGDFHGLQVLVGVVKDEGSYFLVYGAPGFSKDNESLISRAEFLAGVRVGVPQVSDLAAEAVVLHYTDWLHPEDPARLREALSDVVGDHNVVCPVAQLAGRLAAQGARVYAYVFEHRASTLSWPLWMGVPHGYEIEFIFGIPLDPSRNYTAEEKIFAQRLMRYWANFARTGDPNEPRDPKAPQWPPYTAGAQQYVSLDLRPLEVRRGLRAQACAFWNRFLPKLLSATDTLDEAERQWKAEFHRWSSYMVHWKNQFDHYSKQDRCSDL
T3 sequence (P81908 whole entry): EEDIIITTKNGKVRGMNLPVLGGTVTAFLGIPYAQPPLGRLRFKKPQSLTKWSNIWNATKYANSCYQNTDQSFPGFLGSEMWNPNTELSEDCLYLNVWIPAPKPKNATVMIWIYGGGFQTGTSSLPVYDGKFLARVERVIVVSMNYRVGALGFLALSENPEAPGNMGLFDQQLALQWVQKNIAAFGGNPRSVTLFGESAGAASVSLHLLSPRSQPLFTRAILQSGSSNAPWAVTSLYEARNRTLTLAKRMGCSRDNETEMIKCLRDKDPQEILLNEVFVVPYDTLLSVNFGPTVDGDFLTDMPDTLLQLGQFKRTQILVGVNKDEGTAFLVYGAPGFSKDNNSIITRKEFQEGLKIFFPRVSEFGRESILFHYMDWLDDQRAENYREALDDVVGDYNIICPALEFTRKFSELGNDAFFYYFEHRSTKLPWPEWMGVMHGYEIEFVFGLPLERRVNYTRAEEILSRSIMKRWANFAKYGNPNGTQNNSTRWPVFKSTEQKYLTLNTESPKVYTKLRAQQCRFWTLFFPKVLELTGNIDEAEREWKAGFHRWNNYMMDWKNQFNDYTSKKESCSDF
Sequence of Cholinesterase (Equus caballus) (P81908 whole entry): as above

SMILES | pIC50 (Liver carboxylesterase [1]) | pIC50 (Acetylcholinesterase [2]) | pIC50 (Cholinesterase [3]) | Activity [4] | pIC50 [5] | pKi (Liver carboxylesterase [6]) | alphaKi (Liver carboxylesterase [7]) [nM] | pKi (Acetylcholinesterase [8]) | alphaKi (Acetylcholinesterase [9]) [µM] | pKi (Cholinesterase [10]) | alphaKi [11] [µM] | pIC50 (Liver carboxylesterase 1) | pIC50 [12] | LD50 at 336 h [13] [mg/kg] | inhibition at 20 µM (Liver carboxylesterase [14]) [%] | inhibition (Acetylcholinesterase [15]) [%] | inhibition [16] | Activity [17] | Activity [18]
COC(=O)/C(=N\Nc1ccc(C)cc1)C(=O)C(F)(F)F | 7.56 | 4.55 | 4.48 | 0.98 | 4.67 | 7.85 | 82.2 | 5.00 | 139 | 4.53 | 72.7 | 7.79 |  |  |  |  |  |  | 
CCOC(=O)/C(=N\Nc1ccc(Br)cc1)C(=O)C(F)(F)F | 8.29 | 5.87 | 5.69 | 0.53 | 4.44 |  |  |  |  |  |  | 7.81 | < 3.30 | 300 |  |  |  |  | 
CCOC(=O)/C(=N\Nc1cccc(C)c1)C(=O)C(F)(F)F | 8.14 | 4.52 | 4.42 | 0.85 | 4.60 |  |  |  |  |  |  | 8.29 | < 3.30 | 300 |  |  |  |  | 
CCOC(=O)/C(=N\Nc1ccc(C)cc1)C(C)=O |  |  |  | 0.38 | 4.28 |  |  |  |  |  |  |  |  |  | 12.1 | 6.8 | inactive |  | 
CCOC(=O)/C(=N\Nc1ccccc1)C(=O)C(F)(F)F | 8.21 | 5.49 | 5.07 | 0.8 | 4.57 |  |  |  |  |  |  | 8.21 | < 3.30 | 600 |  |  |  | Non-Toxic | 
CCOC(=O)/C(=N\Nc1ccc(C)cc1)C(=O)C(F)(F)F | 8.13 | 5.14 | 5.08 | 0.95 | 4.67 |  |  |  |  |  |  | 8.53 | < 3.30 | 900 |  |  |  |  | Non-Toxic

From ChEMBL document CHEMBL4819068, “Novel potent bifunctional carboxylesterase inhibitors based on a polyfluoroalkyl-2-imino-1,3-dione scaffold” (Eur J Med Chem, 2021)
